Where only a bound is given, the exact number is not on record here.

One assay deals with T1, DNA topoisomerase 1 (Chlorocebus aethiops, UniProt Q7YR26).
T1 sequence (Q7YR26 whole entry): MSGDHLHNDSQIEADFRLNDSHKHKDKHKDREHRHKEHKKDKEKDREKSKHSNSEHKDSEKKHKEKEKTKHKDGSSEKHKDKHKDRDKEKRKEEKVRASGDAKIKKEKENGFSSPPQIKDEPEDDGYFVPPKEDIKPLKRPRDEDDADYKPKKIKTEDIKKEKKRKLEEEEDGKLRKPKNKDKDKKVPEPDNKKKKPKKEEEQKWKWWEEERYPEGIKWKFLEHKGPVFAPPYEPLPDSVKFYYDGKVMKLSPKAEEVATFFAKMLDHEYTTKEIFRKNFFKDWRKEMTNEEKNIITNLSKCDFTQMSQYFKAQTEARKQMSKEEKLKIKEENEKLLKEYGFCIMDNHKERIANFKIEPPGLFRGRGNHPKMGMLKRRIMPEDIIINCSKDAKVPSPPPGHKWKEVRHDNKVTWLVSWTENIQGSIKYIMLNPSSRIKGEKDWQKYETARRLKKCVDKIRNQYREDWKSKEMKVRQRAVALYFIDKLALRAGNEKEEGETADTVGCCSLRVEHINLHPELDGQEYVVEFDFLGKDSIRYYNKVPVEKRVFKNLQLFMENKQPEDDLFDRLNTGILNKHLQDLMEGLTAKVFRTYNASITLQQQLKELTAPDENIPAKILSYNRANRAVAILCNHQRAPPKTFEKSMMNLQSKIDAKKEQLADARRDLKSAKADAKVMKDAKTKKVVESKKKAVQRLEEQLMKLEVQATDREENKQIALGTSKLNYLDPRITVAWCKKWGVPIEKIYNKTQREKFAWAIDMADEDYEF
Kind of assay: Inhibition topoisomerase 1 in african green monkey Vero cells assessed as conversion of supercoiled pBR322 DNA to relaxed form. Type of assay: cell-based, Chlorocebus sabaeus. A digest of the protocol: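 Enzyme source: Vero or NIH3T3 cells cultured 5 days, washed in PBS and pelleted (1 × 10^6 cells). Lysed 30 min on ice in 200 µL buffer (10 mM Tris-HCl pH 7.5, MgCl2, EGTA, AEBSF, β-mercaptoethanol, 0.5% CHAPS, 10% glycerin); the cleared supernatant relaxed supercoiled pBR322. Gel densitometry; IC50 is the amount halving activity.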

Assay [1] concerns the target DNA topoisomerase 2-alpha (Homo sapiens, UniProt P11388). The assay is described as follows: Inhibition human placenta topoisomerase 2 assessed as conversion of catenated kinetoplast DNA to minicircle monomer. In a few lines: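 Human placenta topoisomerase II decatenation followed as conversion of catenated kinetoplast DNA to minicircle monomers.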
Assay [2] in a line: Inhibition of Arthrobacter luteus AluI assessed as undigested supercoiled pBR322 DNA concentration. The arrangement: species or system Cellulosimicrobium cellulans. A digest of the protocol:
(§1)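 Restriction enzyme or nuclease activity followed as the remaining undigested supercoiled pBR322 DNA (or RNA) after reaction.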

Assay [3] has as its target T2, Type II restriction enzyme ScaI (Streptomyces caespitosus, UniProt O52691).
T2 sequence (O52691 whole entry): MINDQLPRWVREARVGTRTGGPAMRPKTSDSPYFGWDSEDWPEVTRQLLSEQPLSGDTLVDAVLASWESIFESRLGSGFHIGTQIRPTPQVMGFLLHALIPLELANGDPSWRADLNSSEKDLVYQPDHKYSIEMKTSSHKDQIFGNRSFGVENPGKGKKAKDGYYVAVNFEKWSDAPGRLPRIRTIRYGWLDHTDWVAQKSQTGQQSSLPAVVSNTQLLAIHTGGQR
Kind of assay: Inhibition of Streptomyces caespitosus Sca 1 assessed as undigested supercoiled pBR322 DNA concentration. A digest of the protocol: as §1

Another assay addresses T3, DNA ligase (Enterobacteria phage T4, UniProt P00970).
T3 sequence (P00970 whole entry): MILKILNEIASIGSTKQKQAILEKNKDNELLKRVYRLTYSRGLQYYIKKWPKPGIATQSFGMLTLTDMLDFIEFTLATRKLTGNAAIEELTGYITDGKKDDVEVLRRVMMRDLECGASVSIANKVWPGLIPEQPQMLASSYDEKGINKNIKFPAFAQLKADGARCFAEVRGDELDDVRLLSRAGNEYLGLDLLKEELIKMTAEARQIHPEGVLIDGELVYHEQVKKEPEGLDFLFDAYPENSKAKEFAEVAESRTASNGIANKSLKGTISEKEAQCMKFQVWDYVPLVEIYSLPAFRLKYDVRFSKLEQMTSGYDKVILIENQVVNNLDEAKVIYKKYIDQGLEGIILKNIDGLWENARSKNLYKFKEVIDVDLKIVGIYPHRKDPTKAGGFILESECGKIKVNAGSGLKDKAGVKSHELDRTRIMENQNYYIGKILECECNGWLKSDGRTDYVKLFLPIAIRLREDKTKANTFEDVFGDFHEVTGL
Kind of assay: Inhibition of T4 ligase from bacteriophage infected Escherichia coli assessed as ligation of supercoiled pBR322 DNA. Also noted: species or system Tequatrovirus T4.

Assay [4] has as its target T4, Type II restriction enzyme HindIII (Haemophilus influenzae (strain ATCC 51907 / DSM 11121 / KW20 / Rd), UniProt P43870).
T4 sequence (P43870 whole entry): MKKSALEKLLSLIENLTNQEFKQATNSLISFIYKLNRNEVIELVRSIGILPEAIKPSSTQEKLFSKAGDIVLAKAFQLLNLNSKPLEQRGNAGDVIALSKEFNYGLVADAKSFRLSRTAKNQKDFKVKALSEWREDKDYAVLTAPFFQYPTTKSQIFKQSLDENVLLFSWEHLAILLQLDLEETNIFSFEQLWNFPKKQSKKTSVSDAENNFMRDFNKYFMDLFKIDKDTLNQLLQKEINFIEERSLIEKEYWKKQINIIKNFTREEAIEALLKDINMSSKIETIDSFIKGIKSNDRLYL
Kind of assay: Inhibition of Haemophilus influenzae Hind 3 assessed as undigested supercoiled pBR322 DNA concentration. A digest of the protocol: as §1

For a further assay, the target named is T5, Ribonuclease pancreatic (Bos taurus, UniProt P61823).
T5 sequence (P61823 whole entry): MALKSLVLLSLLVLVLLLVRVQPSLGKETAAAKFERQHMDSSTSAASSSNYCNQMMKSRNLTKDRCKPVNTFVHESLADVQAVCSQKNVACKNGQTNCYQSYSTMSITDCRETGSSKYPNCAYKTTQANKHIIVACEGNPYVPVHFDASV
The assay is described as follows: Inhibition of bovine pancreas RNase A assessed as undigested supercoiled pBR322 DNA concentration. In a few lines:
as §1

Assay [5] concerns the target T6, Deoxyribonuclease-2-alpha (Sus scrofa, UniProt O62855).
T6 sequence (O62855 whole entry): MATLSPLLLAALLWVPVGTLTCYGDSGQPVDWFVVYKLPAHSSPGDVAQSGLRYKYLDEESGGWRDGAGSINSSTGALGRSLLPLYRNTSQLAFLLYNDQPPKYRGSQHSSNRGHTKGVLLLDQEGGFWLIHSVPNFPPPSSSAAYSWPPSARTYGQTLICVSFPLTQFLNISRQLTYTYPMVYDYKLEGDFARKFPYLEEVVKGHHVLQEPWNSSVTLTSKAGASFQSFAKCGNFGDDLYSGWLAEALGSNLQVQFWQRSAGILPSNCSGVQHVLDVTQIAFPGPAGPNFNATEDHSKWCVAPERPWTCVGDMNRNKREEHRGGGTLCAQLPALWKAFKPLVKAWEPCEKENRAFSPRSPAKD
The assay is described as follows: Inhibition of porcine spleen DNase 2 assessed as undigested supercoiled pBR322 DNA concentration. A digest of the protocol:
as §1

Sequence of DNA topoisomerase 2-alpha (P11388 whole entry): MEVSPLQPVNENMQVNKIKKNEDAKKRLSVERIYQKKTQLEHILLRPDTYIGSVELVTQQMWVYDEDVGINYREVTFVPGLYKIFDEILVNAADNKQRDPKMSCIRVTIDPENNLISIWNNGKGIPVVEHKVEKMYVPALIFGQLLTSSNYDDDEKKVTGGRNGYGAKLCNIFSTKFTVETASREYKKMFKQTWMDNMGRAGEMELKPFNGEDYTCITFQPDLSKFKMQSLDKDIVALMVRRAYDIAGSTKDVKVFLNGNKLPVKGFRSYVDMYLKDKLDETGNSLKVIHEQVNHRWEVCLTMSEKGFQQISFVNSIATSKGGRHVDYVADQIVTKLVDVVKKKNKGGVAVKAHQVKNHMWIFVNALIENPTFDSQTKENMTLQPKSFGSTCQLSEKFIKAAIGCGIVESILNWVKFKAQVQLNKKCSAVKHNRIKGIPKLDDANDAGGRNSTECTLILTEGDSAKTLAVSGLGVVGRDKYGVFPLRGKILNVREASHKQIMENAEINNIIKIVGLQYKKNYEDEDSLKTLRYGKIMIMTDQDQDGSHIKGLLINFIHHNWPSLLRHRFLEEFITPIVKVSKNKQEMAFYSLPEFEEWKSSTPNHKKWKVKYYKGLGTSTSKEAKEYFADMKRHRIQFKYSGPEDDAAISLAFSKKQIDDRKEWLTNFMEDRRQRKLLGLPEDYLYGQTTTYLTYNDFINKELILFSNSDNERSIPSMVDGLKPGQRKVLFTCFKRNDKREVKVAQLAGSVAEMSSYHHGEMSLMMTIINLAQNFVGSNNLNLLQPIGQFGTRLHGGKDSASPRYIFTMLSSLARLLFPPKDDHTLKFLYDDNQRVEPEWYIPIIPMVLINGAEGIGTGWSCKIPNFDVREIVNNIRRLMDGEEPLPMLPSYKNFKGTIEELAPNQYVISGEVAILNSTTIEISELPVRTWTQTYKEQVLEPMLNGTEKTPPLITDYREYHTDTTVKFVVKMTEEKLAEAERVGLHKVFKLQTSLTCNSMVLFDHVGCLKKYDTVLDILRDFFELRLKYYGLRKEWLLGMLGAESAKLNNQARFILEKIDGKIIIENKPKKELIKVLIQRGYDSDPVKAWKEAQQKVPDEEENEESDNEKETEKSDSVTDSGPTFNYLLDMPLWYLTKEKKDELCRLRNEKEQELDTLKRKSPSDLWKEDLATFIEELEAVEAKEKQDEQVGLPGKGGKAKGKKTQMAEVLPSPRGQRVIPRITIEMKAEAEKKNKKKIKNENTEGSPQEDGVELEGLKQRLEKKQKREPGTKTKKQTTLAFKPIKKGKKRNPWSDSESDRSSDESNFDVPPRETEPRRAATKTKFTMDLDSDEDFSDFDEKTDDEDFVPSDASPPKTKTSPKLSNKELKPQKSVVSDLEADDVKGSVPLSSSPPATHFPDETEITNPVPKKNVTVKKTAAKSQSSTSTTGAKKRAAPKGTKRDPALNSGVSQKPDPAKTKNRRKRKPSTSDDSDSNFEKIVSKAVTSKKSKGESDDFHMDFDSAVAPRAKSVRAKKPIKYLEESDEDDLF

The IC50 is the concentration needed to halve the response being measured. `O=C1Oc2cc(O)ccc2/C1=C\c1ccc(O)cc1` [ISOAUROSTATIN]: the IC50 (on DNA topoisomerase 1; in assay [1]; in assay [2]; in assay [3]; at DNA ligase; in assay [4]) was over 400 µM in each case. Besides, the IC50 (at Ribonuclease pancreatic; in assay [5]) was over 400 µM throughout.
For the molecule `COc1cccc2c1C(=O)c1c(O)c3c(c(O)c1C2=O)C[C@@](O)(C(=O)CO)C[C@@H]3O[C@H]1C[C@H](N)[C@H](O)[C@H](C)O1` [DOXORUBICIN], the IC50 is over 200 µM on DNA topoisomerase 1; 1 µM in assay [1]; 24 µM in assay [2]; 25 µM in assay [3]; over 200 µM at DNA ligase; 96 µM in assay [4]. Moreover, the IC50 is 25 µM on Ribonuclease pancreatic and over 200 µM in assay [5].
`CC[C@@]1(O)C(=O)OCc2c1cc1n(c2=O)Cc2cc3ccccc3nc2-1` [CAMPTOTHECIN]: the IC50 is 27 µM on DNA topoisomerase 1; over 300 µM in assay [2]; over 300 µM in assay [3]; over 300 µM at DNA ligase; over 300 µM in assay [4]; over 300 µM on Ribonuclease pancreatic. For the same molecule, the IC50 in assay [5] is over 300 µM.
Regarding `C=C1NC(=O)C(C)C(CCC(C)C(=O)/C=C/C(C)=C/CC(C)CCCCCCC)OC(=O)[C@H](CC(OS(=O)(=O)O)C(N)=O)NC(=O)[C@@H](C)CNC1=O` (stereo partly specified) [TOPOSTATIN], the IC50 was 17 µM at DNA topoisomerase 1; 4 µM in assay [1]; over 250 µM in assay [2]; 7 µM in assay [3]; over 250 µM on DNA ligase; 17 µM in assay [4]. Further, the half-inhibitory concentration (IC50) (on Ribonuclease pancreatic; in assay [5]) was over 250 µM in each case.

For the origin of these results see ChEMBL document CHEMBL1155708, “Isoaurostatin, a novel topoisomerase inhibitor produced by Thermomonospora alba” (J Nat Prod, 2001).
